# The full list was thinned out, with hits kept by preference.
# Lmaj promast: Leishmania major promastigote growth inhibition, primary screen; Leishmania major promastigotes, resazurin fluorescence viability; inhibition, % at 10 µM; 200,000 compounds, 9% hits; AID 1063, 2008; in the data active = inhibition above about 50%;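 also: promastigotes grown with compound for 44 hours at 28 °C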
# S1P4 antagonist: S1P4 receptor antagonists, primary screen, cell-based; 220,000 compounds, 0.26% hits; S1P4-expressing cells, antagonist mode, reporter read-out; AID 1510, 2009; Sphingosine 1-phosphate receptor 4 (Homo sapiens), O95977; inhibition, % at 4.98 µM; in the data active = inhibition above about 29%;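 also: 0% = wells stimulated with agonist and 100% = vehicle wells without agonist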
# S1P3 antagonist: S1P3 receptor antagonists, primary screen, cell-based; CHO S1P3 NFAT-BLA reporter, FRET fluorescence, antagonist mode; 170,000 compounds, 0.27% hits; inhibition, % at 4.98 µM; Sphingosine 1-phosphate receptor 3 (Homo sapiens), Q99500;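 active = inhibition above the plate cutoff, the mean inhibition of test wells on that plate plus 3 SD, cut at about 28% in these data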;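 also: cells challenged with S1P at its EC80 of 0.8 µM; blue over green emission ratio from cleaved BLA substrate after 4 h stimulation; 0% = S1P-stimulated wells and 100% = unstimulated DMSO-only wells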
# S1P4 ag: S1P4 receptor agonists, primary screen, cell-based; Sphingosine 1-phosphate receptor 4 (Homo sapiens), O95977; activation, % at 4.98 µM; 220,000 compounds, 0.35% hits; AID 1509, 2009; S1P4-expressing cell line, agonist reporter assay; in the data active = activation above about 11%;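 also: 0% = DMSO vehicle and 100% = reference agonist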
# Mdm2 ligase inh: MDM2-luciferase reporter signal enhancers, primary screen, MDM2 E3 ligase inhibitor project, cell-based, luminescence, 1536-well. E3 ubiquitin-protein ligase Mdm2 (Homo sapiens), Q00987. signal enhancement, % at 5 µM. cell-based MDM2 ubiquitination luciferase reporter, 2 h; 0 = plate control, 100 = twice control, blank-subtracted. AID 1230, 2008. 210,000 compounds, 0.11% hits;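 active = signal enhancement of 30% or more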;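 also: luminescence tracks abundance of the self-degrading MDM2-luciferase fusion protein; higher signal means inhibition of MDM2 E3 ligase activity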
# Target sequence (Q00987 whole entry, looked up, the tested form may be a part): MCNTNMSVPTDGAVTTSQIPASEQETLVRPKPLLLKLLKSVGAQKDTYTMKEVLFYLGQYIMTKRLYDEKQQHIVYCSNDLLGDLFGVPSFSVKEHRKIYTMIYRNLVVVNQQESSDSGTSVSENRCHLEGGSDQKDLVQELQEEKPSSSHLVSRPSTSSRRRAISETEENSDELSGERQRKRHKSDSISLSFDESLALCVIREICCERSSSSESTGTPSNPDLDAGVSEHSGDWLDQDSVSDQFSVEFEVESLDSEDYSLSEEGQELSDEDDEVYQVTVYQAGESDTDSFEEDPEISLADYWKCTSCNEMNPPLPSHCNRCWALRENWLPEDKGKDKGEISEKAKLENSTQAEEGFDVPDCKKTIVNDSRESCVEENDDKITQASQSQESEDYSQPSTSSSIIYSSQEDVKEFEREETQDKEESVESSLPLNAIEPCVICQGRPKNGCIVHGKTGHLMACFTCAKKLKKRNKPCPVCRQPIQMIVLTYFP
#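 Timing – 2 h compound exposure at 37 °C · Assay system – mammalian cells stably expressing self-ubiquitinating, self-degrading MDM2 E3–luciferase fusion · Amount – 2000 cells seeded into each well · Measure – % luminescence enhancement versus blank-corrected plate control mean · Measured by – SteadyLite luminescence, 15 min reagent step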
# The depositor's hits bear a star; . = not tested or not shown.
SMILES,Lmaj promast,S1P4 antagonist,S1P3 antagonist,S1P4 ag,Mdm2 ligase inh
Cc1cccc(C(CC(=O)NCc2ccco2)c2ccccc2)c1O (stereo unspecified),11.2,-17.2,-5.6,0.5,-5.5
COC(=O)CC1C(=O)NCCN1C(=S)Nc1ccc(F)cc1 (stereo unspecified),.,4.6,-4.2,0.0,-12.0
COc1ccccc1S(=O)(=O)Cc1ccc(C(=O)NCCN2CCCCCC2)o1,-2.5,1.2,-37.7,-0.9,-17.9
Fc1ccc(NCc2cccnc2)cc1,82.5*,6.5,.,4.2,-14.9
Cc1ccc(C(=O)c2c[nH]c3c(F)cc(F)cc3c2=O)cc1,-4.6,-14.8,-4.2,-0.3,.
CC1(C)Cc2ccccc2-c2nc(NCCCO)n(-c3ccccc3)c(=O)c21,10.0,-8.8,-7.5,-0.9,-4.9
CC(Sc1nnc2ccccn12)C(=O)N1CCc2ccccc2C1 (stereo unspecified),-3.5,-4.9,.,1.1,-3.7
CCCCN(C(=O)/C=C/c1ccco1)c1c(N)n(CCC)c(=O)[nH]c1=O,-9.0,-7.5,4.2,1.4,-5.8
CCC(=O)N(Cc1cc(=O)[nH]c2ccccc12)c1ccc(C)cc1,.,-4.6,-8.3,-1.9,-8.0
Cc1ccc(C(=O)CSC2=C(C#N)C(c3ccco3)C3=C(CC(C)(C)CC3=O)N2)cc1 (stereo unspecified),89.8*,2.0,-22.7,1.1,-12.4
CC(=O)Nc1ccc2nc(-c3ccccn3)[nH]c2c1,6.5,-7.7,1.0,1.8,-19.3
Nc1cccc(CCc2nc3cc4ccccc4cc3[nH]2)c1,97.1*,7.3,5.1,-2.1,-2.7
C=CCc1cc(Cl)ccc1OCCNCCN1CCOCC1,95.0*,1.7,-10.7,1.0,2.9
Cc1ccccc1NC(=O)c1ccc(Cl)c(NC(=O)c2cccnc2)c1,-3.9,-1.2,-2.6,6.7,-0.2
CCOC(=O)CCS(=O)(=O)c1ccc(-c2ccc(S(=O)(=O)CCC(=O)OCC)cc2)cc1,-12.9,-4.1,.,-0.6,-11.1
COc1ccccc1NC(=O)c1ccc(NC(=O)COC(=O)C2(C)CC2(Cl)Cl)cc1 (stereo unspecified),7.5,-38.6,-0.2,0.1,-11.9
COc1ccccc1NC(=O)C1=C(C)N(c2ccccc2)C(=S)NC1c1cccc(C(F)(F)F)c1 (stereo unspecified),49.5,-4.3,.,0.0,0.9
COc1ccc(/C=N/NC(=O)c2ccc(CN3c4cccc5cccc(c45)S3(=O)=O)cc2)cc1,82.2*,-0.6,-0.6,-0.3,11.4
OC(COCc1cccs1)CN1CCN(c2ccccc2Cl)CC1 (stereo unspecified),2.4,-10.8,4.8,-0.3,-11.5
Cc1cccc(NCc2cc(Cl)ccc2O)n1,39.9,6.0,.,1.2,-7.9
O=C(N/N=C/c1ccc[nH]1)c1ccc(Cl)cc1,-5.5,-11.6,-4.0,2.4,-16.0
Cc1c(C#N)c(NC(=O)CCl)n(Cc2ccccc2)c1C,90.1*,2.7,1.3,-0.6,15.4
CN(C)Cc1c(-c2ccc(Cl)cc2)nc2ccccn12,29.2,-10.8,-2.2,-0.3,-21.6
Cc1cc(C(=O)N/N=C/c2ccc([N+](=O)[O-])o2)c(C)o1,.,12.0,-14.3,0.2,-1.3
O=C(CSc1ccc2nnc(-c3ccccn3)n2n1)NCc1ccco1,-2.8,-21.7,-17.8,-0.4,-8.1
SMILES,Lmaj promast,S1P4 antagonist,S1P3 antagonist,S1P4 ag,Mdm2 ligase inh
CCOC(=O)C1CCN(c2c(C(=O)c3ccccc3)cnc3ccc(CC)cc23)CC1,54.7*,-18.6,-16.1,0.6,-5.2
CC(=O)Nc1ccc(NC(=O)COC(=O)c2c(C)nn(-c3ccccc3)c2C)cc1,66.6*,-10.4,-3.1,1.9,1.9
S=C(Nc1ccccc1)N1CCCCCC1,-6.5,-7.3,.,-1.0,8.2
O=C(/C=C/c1ccoc1)c1ccccc1O,76.4*,-3.2,-8.9,-0.3,-5.1
Cc1ccc(Cl)cc1Nc1nc(-c2sc(NC(=O)c3ccccc3)nc2C)cs1,50.1*,0.6,.,-1.2,-10.4
Cc1ccccc1C(C(=O)NC1CCCCC1)N(C(=O)CNC(=O)c1ccco1)c1cccnc1 (stereo unspecified),-2.0,-24.6,-5.2,1.7,-3.3
CCN1CCCC1Cn1cnc2c([nH]c3cccc(Cl)c32)c1=O (stereo unspecified),81.3*,-13.3,-12.9,2.2,-3.9
CCn1c2ccccc2c2cc(NC(=O)CSc3nccc(=O)[nH]3)ccc21,89.6*,-32.0,8.2,1.7,-2.9
CCCCn1c(NC(=O)c2ccccc2)nc2ccccc21,95.6*,2.0,23.7,3.2,-2.9
CCn1cc(C(=O)N2CCN(c3ccc(C(C)=O)cc3)CC2)c2cc(OC)c(OC)cc2c1=O,5.1,13.1,-2.8,-1.2,-9.6
COc1ccccc1OCCn1cc(/C=C(\C#N)C(=O)NCc2cccs2)c2ccccc21,94.2*,-7.9,-1.9,-0.7,-5.1
COc1ccc(C)cc1S(=O)(=O)N1c2ccccc2CC1C (stereo unspecified),100.1*,-5.4,.,-0.1,-14.1
Cc1ccc(C)c(OCCCNC2CCCC2)c1C,97.2*,-1.9,-0.2,0.4,-0.3
Cc1ccc(NC(=S)N(Cc2ccco2)C2CCN(C(C)C)CC2)cc1,-0.5,-15.5,3.0,-0.7,.
O=C(NCC(c1cccnc1)N1CCN(c2ccc(F)cc2)CC1)c1ccccc1 (stereo unspecified),89.3*,0.1,-28.7,-1.8,-13.8
CCCCOCCCNC(=O)CCCOc1ccccc1,2.4,-16.9,.,-1.8,4.7
CCOC(=O)c1c(C)[nH]c(C(=O)COC(=O)CNC(=O)c2ccc(Cl)cc2Cl)c1C,51.5*,-7.5,-2.7,1.4,-10.2
c1ccc(NC2=NCCCCS2)cc1,-2.8,-6.6,.,1.6,-3.7
CCOCc1c(C(=O)NC2CCCCCC2)oc2ccccc12,11.2,-2.9,-7.2,2.1,3.5
COc1ccc(CCNC(=O)CCNC(=O)c2ccc(Br)cc2)cc1OC,-2.2,-1.2,-5.2,0.4,-7.2
O=C(CSc1nnc2sc3ccccc3n12)NCc1ccc2c(c1)OCO2,.,.,-15.0,.,-28.9
Cc1nnc2n(Cc3ccccc3)c(=O)c3c4c(sc3n12)COC(C(C)C)C4 (stereo unspecified),55.2*,-0.9,.,0.1,-3.2
Nc1cccn2c(-c3ccc(Cl)c(Cl)c3)cnc12,64.7*,-17.9,-9.4,0.2,-5.7
O=C(O)c1cc([N+](=O)[O-])c(N2CCCC2)c([N+](=O)[O-])c1,-3.2,-1.4,-9.2,3.1,-3.9
CC1CN(CC(O)COC2CCC(C(C)(C)C)CC2)CC(C)O1 (stereo unspecified),89.8*,-12.9,-8.7,0.8,-89.8

# Screens deposited in PubChem by several laboratories.
